Results reported in PubChem BioAssay.
Calls of active or inactive are those of the source.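 Rule for the calls, unless noted: active = GFP response above 150% of the DMSO level; inconclusive = fewer than 70 events counted for a yeast strain; inactive = the rest.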

Key:
[1] = hit retest on RPL19A-GFP reporter strain – cell-based, S. cerevisiae, flow cytometry, cherry picks, mother/daughter gates, confirmation (AID 2270;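 active = GFP response below 50% of the DMSO control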); settings: 3 h, at 10 µM, stronger effect = lower value, 100 = same GFP as DMSO wells
[2] = yeast TOR pathway reporter LAP4-GFP change – cell-based, cherry picks, flow cytometry, mother/daughter gates, confirmation (AID 2271;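 active = GFP response above 150% of the DMSO control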;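 note: ratio of sample to DMSO plate mean so 100% equals DMSO level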); settings: S. cerevisiae LAP4-GFP strain, 3 h, at 10 µM, stronger effect = higher value, 100 means same as DMSO control
Summary of the method: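 System: GFP-fusion yeast strain | Input: Yeast cells seeded at OD600 of 0.2 | Technique: HT flow cytometry, GFP fluorescence channel | Read-out: % GFP response vs DMSO | Dosing: Single test-compound dose, 10 µM final | Controls: Positive rapamycin (400 ng/mL), negative DMSO | Times: 3 h treatment at 30 °C with rotation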

[3] = TOR pathway reporter MEP2-GFP, retest of hits – S. cerevisiae, flow cytometry GFP, cherry picks, confirmation (AID 2272;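 active = GFP response above 150% of the DMSO control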;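 note: ratio of well signal to plate DMSO mean so 100% equals DMSO level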); settings: S. cerevisiae MEP2-GFP strain, 3 h, at 10 µM, stronger effect = higher value
[4] = yeast AGP1-GFP fluorescence change, single-dose – cell-based, flow cytometry, S. cerevisiae, cherry picks, confirmation (AID 2273);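 note: median GFP channel fluorescence over the whole cell population gate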; settings: S. cerevisiae AGP1-GFP strain, 3 h, at 10 µM
[5] = TOR pathway CIT2 reporter hit retest – S. cerevisiae, GFP fusion, cherry picks, mother/daughter gates, confirmation (AID 2274); settings: S. cerevisiae CIT2-GFP strain, flow cytometry, 3 h, at 10 µM, stronger effect = higher value
[6] = measured here: daughter cell gate
[7] = measured here: mother cell gate
[8] = measured here: daughter cell gate response
[9] = measured here: mother cell gate response

| SMILES | GFP response vs DMSO [1] | GFP response vs DMSO [1, 6] [%] | GFP response vs DMSO [1, 7] [%] | GFP response relative to DMSO [2] | GFP response relative to DMSO [2, 8] [%] | GFP response relative to DMSO [2, 9] [%] | GFP response vs DMSO [3] | GFP response, % of DMSO [4] | GFP response, % of DMSO [5] | GFP response, % of DMSO [5, 6] [%] | GFP response, % of DMSO [5, 7] [%] |
| --- | --- | --- | --- | --- | --- | --- | --- | --- | --- | --- | --- |
| Cc1cc(C)n2nc(C(=O)NC(c3ccccc3)c3ccccc3)nc2n1 | 98.6% (inactive) | 99.9 | 98.2 | 98.6% (inactive) | 99.7 | 99.2 | 98.8% (inactive) | 104% (inactive) | 111% (inactive) | 110 | 112 |
| CCCc1[nH]nc2c1C(c1ccc(OCCN3CCOCC3)c(OCC)c1)C(C#N)=C(N)O2 (stereo not drawn) | 98.4% (inactive) | 98.4 | 98.9 | 90.2% (inactive) | 95.6 | 91.1 | 97.8% (inactive) | 97.8% (inactive) | 107% (inactive) | 105 | 108 |
| Cc1c(NC(=O)/C(C#N)=C/c2c(N3CCCCC3)nc3ccccn3c2=O)c(=O)n(-c2ccccc2)n1C | 95% (inactive) | 95.1 | 96.6 | 94.1% (inactive) | 94.4 | 95.1 | 96.2% (inactive) | 109% (inactive) | 101% (inactive) | 105 | 101 |
| O=C1c2ccsc2SCCN1Cc1ccc(Cl)cc1Cl | 96% (inactive) | 94.2 | 95.5 | 108% (inactive) | 107 | 110 | 94.7% (inactive) | 98.2% (inactive) | 90.1% (inactive) | 90.2 | 91.9 |
| O=C(CCCCCN1C(=O)c2cccc3cccc(c23)C1=O)N1CCOCC1 | 102% (inactive) | 101 | 102 | 102% (inactive) | 101 | 103 | 99% (inactive) | 99.8% (inactive) | 103% (inactive) | 101 | 103 |
| O=C(c1ccccc1F)N1CCN(c2ccccc2F)CC1 | 101% (inactive) | 99.8 | 102 | 98.7% (inactive) | 100 | 99.3 | 100% (inactive) | 95% (inactive) | 104% (inactive) | 105 | 105 |
| COCCNc1c(-c2ccc(O)cc2)nc2ccc(Cl)cn12 | 97.6% (inactive) | 97.4 | 97.7 | 99.2% (inactive) | 99.2 | 98.3 | 98.3% (inactive) | 93.1% (inactive) | 98.3% (inactive) | 99.1 | 97.3 |
| Cn1cnc([N+](=O)[O-])c1S(=O)(=O)c1cccc(Cl)c1 | 103% (inactive) | 99.9 | 100 | 107% (inactive) | 104 | 108 | 103% (inactive) | 113% (inactive) | 118% (inactive) | 119 | 113 |
| Cc1n[nH]c(C)c1N1C(=O)c2cccc3cc(Br)cc(c23)C1=O | 95.2% (inactive) | 95.9 | 97 | 99.5% (inactive) | 99.1 | 99.4 | 99% (inactive) | 105% (inactive) | 102% (inactive) | 101 | 99.3 |
| O=C(COC(=O)CCc1nc2ccccc2s1)Nc1nc(-c2ccccc2)cs1 | 101% (inactive) | 100 | 100 | 96.2% (inactive) | 98.7 | 97.2 | 100% (inactive) | 101% (inactive) | 102% (inactive) | 98.1 | 103 |
| CCOC(=O)C1(Cc2ccccc2Cl)CCN(C(=O)CCn2ccnc2C)CC1 | 96.6% (inactive) | 97.3 | 97.2 | 101% (inactive) | 104 | 99.5 | 99.5% (inactive) | 100% (inactive) | 97.8% (inactive) | 98.3 | 98 |
| COc1ccc(NC(=O)CCc2nc(-c3ccccc3F)no2)cc1 | 95.6% (inactive) | 95.9 | 93.1 | 106% (inactive) | 101 | 106 | 101% (inactive) | 97.7% (inactive) | 97.2% (inactive) | 95.8 | 94.9 |
| COc1ccc(NC(=S)N2CCC(c3ccccc3)C2)cc1 (stereo not drawn) | 103% (inactive) | 98.8 | 98 | 97% (inactive) | 95.9 | 97.3 | 101% (inactive) | 98.6% (inactive) | 97.3% (inactive) | 93.8 | 94.4 |
| Cc1nc2c(-c3ccc(F)cc3)cnn2c(N)c1-c1ccccc1 | 99.6% (inactive) | 97.9 | 98.8 | 101% (inactive) | 97.5 | 100 | 103% (inactive) | 96.7% (inactive) | 103% (inactive) | 101 | 104 |
| COC(=O)c1ccccc1Sc1ncnc2onc(C)c12 | 101% (inactive) | 100 | 101 | 111% (inactive) | 106 | 112 | 120% (inactive) | 93.2% (inactive) | 108% (inactive) | 106 | 107 |
| Cc1[nH]c2ccccc2c1C(c1ccccn1)N1CCC(C(N)=O)CC1 (stereo not drawn) | 97.4% (inactive) | 99.1 | 96.6 | 96.7% (inactive) | 99.2 | 97.2 | 98.3% (inactive) | 94.7% (inactive) | 101% (inactive) | 103 | 101 |
| Cc1cccc(Sc2ccc([N+](=O)[O-])cn2)c1 | 98.6% (inactive) | 98.9 | 98 | 92.4% (inactive) | 92 | 92 | 105% (inactive) | 104% (inactive) | 103% (inactive) | 103 | 104 |

| SMILES | GFP response vs DMSO [1] | GFP response vs DMSO [1, 6] [%] | GFP response vs DMSO [1, 7] [%] | GFP response relative to DMSO [2] | GFP response relative to DMSO [2, 8] [%] | GFP response relative to DMSO [2, 9] [%] | GFP response vs DMSO [3] | GFP response, % of DMSO [4] | GFP response, % of DMSO [5] | GFP response, % of DMSO [5, 6] [%] | GFP response, % of DMSO [5, 7] [%] |
| --- | --- | --- | --- | --- | --- | --- | --- | --- | --- | --- | --- |
| CCOC(=O)Cc1csc(NC(=O)CCCCCN2C(=O)c3cccc4cccc(c34)C2=O)n1 | 98.7% (inactive) | 99.3 | 99.3 | 88.4% (inactive) | 87.8 | 89.7 | 102% (inactive) | 98.2% (inactive) | 102% (inactive) | 98.3 | 101 |
| Cc1cc(N2CCCCC2)n2nc(C)c(-c3ccccc3)c2n1 | 99.7% (inactive) | 97.3 | 100 | 95% (inactive) | 97.2 | 96.2 | 97.8% (inactive) | 95% (inactive) | 97.8% (inactive) | 96.5 | 97.7 |
| Cc1ccc(C(=O)O)cc1N1C(=O)c2cccc3cc(Br)cc(c23)C1=O | 101% (inactive) | 98.6 | 100 | 102% (inactive) | 99.1 | 105 | 103% (inactive) | 101% (inactive) | 97.3% (inactive) | 97.4 | 98.1 |
| O=[N+]([O-])c1ccc(S(=O)(=O)c2ccccc2)nc1 | 84.5% (inactive) | 96.4 | 77.4 | 176% (active) | 156 | 174 | 126% (inactive) | 114% (inactive) | 108% (inactive) | 131 | 91.5 |
| COc1ccc([N+](=O)[O-])c(S(=O)(=O)c2ccccc2)n1 | 93.7% (inactive) | 95.8 | 90.8 | 195% (active) | 170 | 204 | 112% (inactive) | 113% (inactive) | 86% (inactive) | 96.8 | 75.8 |
| Cc1cccn2c(=O)c(/C=C(\C#N)C(=O)NC3CCS(=O)(=O)C3)c(N3CCC(C(N)=O)CC3)nc12 (stereo not drawn) | 101% (inactive) | 98.6 | 102 | 98.2% (inactive) | 97.5 | 98.4 | 99% (inactive) | 89.7% (inactive) | 97.3% (inactive) | 97.4 | 96.8 |
| Cc1ccc(C(=O)N/C(=C/c2ccco2)C(=O)N2CCOCC2)cc1 | 103% (inactive) | 100 | 104 | 105% (inactive) | 106 | 104 | 101% (inactive) | 102% (inactive) | 95.9% (inactive) | 97.4 | 95.6 |
| COc1cc(/C=C2\N=C(c3ccccc3)OC2=O)ccc1OC(C)=O | 94.9% (inactive) | 93.5 | 96.3 | 101% (inactive) | 98.2 | 102 | 112% (inactive) | 107% (inactive) | 113% (inactive) | 111 | 113 |
| CCOC(=O)Cn1cc(/C=C/[N+](=O)[O-])c2ccccc21 | 95.8% (inactive) | 92.7 | 93.5 | 160% (active) | 153 | 157 | 99.3% (inactive) | 95% (inactive) | 88.9% (inactive) | 92.3 | 83.7 |
| CC(C(=O)NCCc1ccc(F)cc1)N1CCN(Cc2ccccc2)CC1 (stereo not drawn) | 96.5% (inactive) | 97 | 96.8 | 98.7% (inactive) | 100 | 101 | 102% (inactive) | 98.5% (inactive) | 95.2% (inactive) | 96.5 | 95.5 |
| CC1=C(C)/C(=N\OS(=O)(=O)c2ccccc2)C=CC1=O | 99.1% (inactive) | 98.8 | 91.2 | 250% (active) | 196 | 236 | 112% (inactive) | 93.4% (inactive) | 105% (inactive) | 111 | 95.6 |
| COc1ccccc1/C=C/C=N/NC(=O)c1cccs1 | 97.8% (inactive) | 97.3 | 97.5 | 99.8% (inactive) | 95.6 | 102 | 107% (inactive) | 100% (inactive) | 99.1% (inactive) | 96.5 | 97.7 |
| O=C(c1cccc2ccccc12)N1CCN(c2ccccc2F)CC1 | 97.8% (inactive) | 92.9 | 95.7 | 102% (inactive) | 99.1 | 102 | 101% (inactive) | 102% (inactive) | 94.4% (inactive) | 92 | 93.2 |
| COc1ccccc1OCCCc1c(C)n[nH]c1C | 119% (inactive) | 89.8 | 115 | 207% (active) | 104 | 205 | 130% (inactive) | 76.6% (inactive) | 114% (inactive) | 101 | 101 |
| O=C(O)c1ccn2c(C(=O)c3ccccc3)c(-c3ccccc3)cc2c1 | 91.1% (inactive) | 88.6 | 95.4 | 113% (inactive) | 112 | 116 | 94.1% (inactive) | 88.2% (inactive) | 96.9% (inactive) | 95.4 | 97.3 |
| Cc1ccc(N2CCN(C(=O)c3ccccc3)CC2)c(C)c1 | 99% (inactive) | 99.4 | 99.5 | 95.4% (inactive) | 94.4 | 94 | 98.3% (inactive) | 94.3% (inactive) | 107% (inactive) | 106 | 106 |
